SENP8 block-1: blocks the human protease SENP8; 330,000 compounds, 1.2% hits; inhibition, % at 10 µM; purified SENP8, Z-RLRGG-aminoluciferin cleavage, luminescence; in the data active = inhibition above about 50%
Target sequence (Q96LD8 whole entry, looked up): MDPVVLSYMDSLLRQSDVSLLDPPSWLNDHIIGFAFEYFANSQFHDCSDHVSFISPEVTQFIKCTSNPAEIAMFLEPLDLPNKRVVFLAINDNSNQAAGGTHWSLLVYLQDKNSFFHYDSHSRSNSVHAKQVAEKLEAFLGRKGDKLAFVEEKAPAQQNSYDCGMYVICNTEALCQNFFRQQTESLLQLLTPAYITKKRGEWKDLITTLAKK
SENP1 inh: SENP1 (human) catalytic domain inhibition. Q9P0U3. recombinant SENP1 catalytic domain, CyPet-SUMO1-YPet FRET cleavage. inhibition, % at 10 µM. 360,000 compounds, 0.21% hits;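 active = inhibition at least 30% at 10 µM, raw YFP signal under a set limit, fluorescence ratio 0.5 to 1.5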;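 also: 0% = enzyme with DMSO and 100% = no enzyme wells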
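material = recombinant human SENP1 catalytic domain, His6-tagged | quantity = 20 pM enzyme | reagent = 25 nM SUMO1 FRET substrate | compound dosing = 10 µM single point, 0.5% DMSO | timing = 50 min enzyme reaction, room temperature, light-protected | detection = FRET, CFP and YFP emission | control set = no-enzyme low, enzyme-DMSO high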
SENP7 block: inhibitors of human SENP7 protease; Q9BQF6; recombinant SENP7, Z-RLRGG-aminoluciferin luminescence, 40 min; inhibition, % at 5 µM; 330,000 compounds, 1.5% hits; AID 434973;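 active = inhibition above about 50% at the single test dose, limit read from the data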;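 also: plate controls were DMSO with enzyme for no effect and no enzyme buffer wells for full effect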
SENP6 inh: blocks the human protease SENP6; Recombinant SENP6 catalytic domain, aminoluciferin luminescence; inhibition, % at 10 µM; 330,000 compounds, 1.8% hits;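 active = inhibition above about 50% at the single tested dose, limit read from the data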;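 also: plate controls were DMSO wells with enzyme for no effect and DMSO wells lacking enzyme for full effect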
NRP1-CendR mod: alters CendR peptide binding to human NRP-1; O14786; FAM-RPARPAR peptide binding to NRP-1, fluorescence polarization; inhibition, % at 25 µM; 360,000 compounds, 0.85% hits; AID 602438;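 active = inhibition or corrected inhibition above about 18%, plus a signal ratio from 0.5 to 1.5, limit read from the data, passing the limit was not always enough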
SENP8 block-2: SENP8 (human) protease inhibition; Q96LD8; recombinant SENP8, Nedd8 substrate fluorescence; inhibition, % at 20 µM; 360,000 compounds, 0.64% hits; in the data active = inhibition mostly above about 40%, no sharp cut-off; inactive = mostly below about 27%
SENP8 confirm: human SENP8 inhibition, confirmed | Recombinant SENP8, Z-RLRGG-aminoluciferin luminescence, 60 min | inhibition, % at 12.5 µM | shares compounds with SENP7 block | 6,200 compounds, 40% hits;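 active = mean inhibition across replicates above about 50%, limit read from the data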
SENP6 conf: human SENP6 inhibition, confirmed. shares compounds with SENP7 block. recombinant SENP6, Z-RLRGG-aminoluciferin luminescence. inhibition, % at 12.5 µM. 6,200 compounds, 58% hits
SENP7 conf: human SENP7 inhibition, confirmed. shares compounds with SENP7 block. recombinant SENP7, Z-RLRGG-aminoluciferin luminescence, 40 min. inhibition, % at 12.5 µM. 6,200 compounds, 69% hits. AID 488917
Casp3 SENP sel: selectivity test for SENP inhibitors: human caspase-3 inhibition. AID 488918. shares compounds with SENP7 block. inhibition, % at 12.5 µM. 6,200 compounds, 60% hits. purified caspase-3, Z-DEVD-aminoluciferin luminescence, 60 min;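 active = mean inhibition above about 50%, limit read from the data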;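 also: plate controls were enzyme with DMSO for no effect and wells without caspase-3 for full effect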
Target sequence (P42574 28-227 limits assumed): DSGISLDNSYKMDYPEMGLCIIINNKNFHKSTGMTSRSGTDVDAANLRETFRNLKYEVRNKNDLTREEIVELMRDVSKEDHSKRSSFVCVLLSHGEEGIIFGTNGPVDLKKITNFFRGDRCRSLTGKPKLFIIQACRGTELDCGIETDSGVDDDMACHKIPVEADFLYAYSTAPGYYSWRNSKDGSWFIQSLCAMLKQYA
Luc interf: counter-screen for SENP inhibitors: luminescence interference | Pre-incubated SENP8/Z-RLRGG-aminoluciferin, luciferase luminescence interference | 6,200 compounds, 39% hits | AID 488919 | shares compounds with SENP7 block | inhibition, % at 12.5 µM;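 active = mean inhibition above about 50% when retested at one dose, limit read from the data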;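 also: plate controls were DMSO wells with completed reaction for no effect and substrate without enzyme for full effect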
* marks the source's active call; other numbers are inactive results; i = inactive; x = no result shown. This is a sample that favours compounds with a hit; in the whole collection about 3.3% have one here.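 The calls were made as follows, unless noted: active = mean inhibition above about 50% in the one-dose retest (limit read from the data); inactive = the rest.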

SMILES	SENP8 block-1	SENP1 inh	SENP7 block	SENP6 inh	NRP1-CendR mod	SENP8 block-2	SENP8 confirm	SENP6 conf	SENP7 conf	Casp3 SENP sel	Luc interf
O=C(Cc1ccccc1)N1CCN(c2ccccc2F)CC1	59*	2	-1	75*	-11	10	-4	-2	-2	7	1
COc1ccc(S(=O)(=O)N(C)C[C@H]2Oc3ncc(C#CC4(O)CCCC4)cc3C(=O)N([C@@H](C)CO)C[C@@H]2C)cc1	x	0	x	x	-12	13	x	x	x	x	x
NC1=CC(=O)c2cccc3cccc1c23	5	x	12	-3	x	x	x	x	x	x	x
Cc1ccc(C2C3C(=O)N(c4ccc(C)cc4)C(=O)C3N3CCCN23)cc1 (configuration not stated)	6	1	-2	1	8	15	x	x	x	x	x
C[C@@H]1CN([C@H](C)CO)C(=O)c2cc(Br)cnc2O[C@@H]1CN(C)C(=O)C1CCOCC1	x	1	x	x	-2	-5	x	x	x	x	x
Cc1ccc(C(=O)NNc2cc(N3CCCC3)nc(N3CCCC3)n2)cc1	95*	x	42	82*	x	x	52*	87*	50*	-1	-2
O=C(c1cnn(-c2cccc(F)c2)c1)c1ccccc1O	58*	1	68*	71*	0	12	16	72*	84*	56*	12
Nc1c(C(=O)NCc2ccccc2)c2nc3ccccc3nc2n1CCCN1CCOCC1	63*	-21	22	74*	-7	-410	0	7	-2	-4	-5
COc1ccc(C)c2sc(=NC(=O)c3ccccc3)n(C)c12	6	1	99*	15	17	-388	4	78*	85*	90*	12
Cc1cccc2c1-c1sc(C(=O)Nc3nccs3)cc1CO2	-1	-122	67*	40	-20	-399	8	12	20	13	10
O=C(c1ccccc1F)N1CCN(c2ccccc2)CC1	1	3	-2	1	-1	5	x	x	x	x	x
Cc1nc(Nc2ccc(Cl)c(Cl)c2)sc1C(/C=C/c1ccc2c(c1)OCO2)=NNc1ccc([N+](=O)[O-])cc1[N+](=O)[O-]	x	9	x	x	-3	26	x	x	x	x	x
Cc1nc2sc(-c3ccccc3)nn2c(=O)c1Br	60*	1	73*	75*	-6	-30	48	33	42	61*	11
O=C(COc1ccc2ccccc2c1)Nc1ccccc1C(=O)O	34	0	7	55*	18	-6	54*	51*	27	50	23
O=C(O)c1ccc(CSc2ccccn2)cc1	-2	2	0	-5	10	7	x	x	x	x	x
Cc1ccc(C(=O)/C=C/Nc2cccc(O)c2)cc1	88*	-35	50	93*	-19	-68	10	93*	100*	77*	78*
Fc1ccc(-c2nnc(-c3ccc(Cl)cc3)o2)cc1	-7	5	56*	24	-3	-2	20	21	39	41	10
CC(=O)N1CCC(C(=O)N2c3ccccc3N=C(c3ccc(C(F)(F)F)cc3)C2C(=O)NC(C)(C)C)CC1 (configuration not stated)	x	8	x	x	11	-285	x	x	x	x	x
O=C(O)c1ccc(/C=C2\SC(=S)N(Nc3ccccc3)C2=O)cc1	82*	3	78*	95*	-17	28	92*	92*	98*	84*	76*
O=C(Nc1ccc(F)cc1F)c1ccc2c(=O)n3c(nc2c1)CCC3	26	-1	61*	64*	10	9	47	52*	80*	86*	40
COc1cc(OC)cc(-c2cc3ncccc3cn2)c1	29	2	53*	43	-10	-14	19	22	68*	66*	51*
N#Cc1sc2nc(C3CC3)cc(-c3ccccc3)c2c1N	-18	-28	-9	-34	-6	-444	x	x	x	x	x
CCCc1nn(C)c(C(=O)Nc2ccc3ccccc3c2)c1Cl	29	-1	37	52*	5	15	-3	1	13	11	-1
O=C1NC[C@@H](CCCCN2C[C@H](Cc3ccc(O)cc3)N(CCC3CCCCC3)C(=O)C2=O)N(CCC2CCCCC2)C1=O	x	1	x	x	-8	9	x	x	x	x	x
CC(=O)Nc1ccc(-c2cc(NC(C)=O)n(-c3ccccc3)n2)cc1	-2	3	-11	-12	4	-27	x	x	x	x	x
SMILES	SENP8 block-1	SENP1 inh	SENP7 block	SENP6 inh	NRP1-CendR mod	SENP8 block-2	SENP8 confirm	SENP6 conf	SENP7 conf	Casp3 SENP sel	Luc interf
O=C(NCCN1CCC(n2c(=O)[nH]c3ccccc32)CC1)c1cccc(Cl)c1	x	1	x	x	8	16	x	x	x	x	x
O=C1c2ccccc2C(=O)c2c(NCc3cccnc3)cccc21	-9	13	1	-14	-15	19	x	x	x	x	x
COc1cc(C=O)ccc1OCc1ccccc1Br	70*	1	66*	75*	16	15	-8	68*	89*	69*	73*
Cn1cccc1/C=C1\SC(=S)N(NC(=O)c2ccccc2Cl)C1=O	x	-77	x	x	121	34	x	x	x	x	x
Cc1cccc(NC(=S)N/N=C/c2cccc([N+](=O)[O-])c2)c1	-7	0	-10	-8	0	30	x	x	x	x	x
Cc1ccc(Nc2nc(N)c3ccccc3n2)cc1Cl	97*	-3	98*	97*	6	-289	99*	100*	103*	93*	85*
COC(=O)[C@@]12C[C@@H](CC(=O)N3CCCC3)C(=O)N(Cc3ccc4c(c3)OCO4)C1=CCC(C)(C)C2	x	1	x	x	7	6	x	x	x	x	x
O=C(Oc1ccc(C(=S)N2CCCCC2)cc1)c1ccccc1F	-15	2	-10	-8	9	28	x	x	x	x	x
CC(=O)Nc1ccc(-c2csc(Nc3ccccn3)n2)cc1	75*	3	73*	87*	11	-6	74*	79*	96*	60*	86*

Compound activity: PubChem, Sanford-Burnham Center for Chemical Genomics
